Source: PubChem BioAssay
NSD2 HMT inh: inhibitors of human histone methyltransferase NSD2; O96028; NSD2 peptide methylation, AlphaScreen, 120 min; inhibition, % at 12.5 µM; hit rate 0.54% among 310,000
Target sequence (O96028 whole entry, looked up): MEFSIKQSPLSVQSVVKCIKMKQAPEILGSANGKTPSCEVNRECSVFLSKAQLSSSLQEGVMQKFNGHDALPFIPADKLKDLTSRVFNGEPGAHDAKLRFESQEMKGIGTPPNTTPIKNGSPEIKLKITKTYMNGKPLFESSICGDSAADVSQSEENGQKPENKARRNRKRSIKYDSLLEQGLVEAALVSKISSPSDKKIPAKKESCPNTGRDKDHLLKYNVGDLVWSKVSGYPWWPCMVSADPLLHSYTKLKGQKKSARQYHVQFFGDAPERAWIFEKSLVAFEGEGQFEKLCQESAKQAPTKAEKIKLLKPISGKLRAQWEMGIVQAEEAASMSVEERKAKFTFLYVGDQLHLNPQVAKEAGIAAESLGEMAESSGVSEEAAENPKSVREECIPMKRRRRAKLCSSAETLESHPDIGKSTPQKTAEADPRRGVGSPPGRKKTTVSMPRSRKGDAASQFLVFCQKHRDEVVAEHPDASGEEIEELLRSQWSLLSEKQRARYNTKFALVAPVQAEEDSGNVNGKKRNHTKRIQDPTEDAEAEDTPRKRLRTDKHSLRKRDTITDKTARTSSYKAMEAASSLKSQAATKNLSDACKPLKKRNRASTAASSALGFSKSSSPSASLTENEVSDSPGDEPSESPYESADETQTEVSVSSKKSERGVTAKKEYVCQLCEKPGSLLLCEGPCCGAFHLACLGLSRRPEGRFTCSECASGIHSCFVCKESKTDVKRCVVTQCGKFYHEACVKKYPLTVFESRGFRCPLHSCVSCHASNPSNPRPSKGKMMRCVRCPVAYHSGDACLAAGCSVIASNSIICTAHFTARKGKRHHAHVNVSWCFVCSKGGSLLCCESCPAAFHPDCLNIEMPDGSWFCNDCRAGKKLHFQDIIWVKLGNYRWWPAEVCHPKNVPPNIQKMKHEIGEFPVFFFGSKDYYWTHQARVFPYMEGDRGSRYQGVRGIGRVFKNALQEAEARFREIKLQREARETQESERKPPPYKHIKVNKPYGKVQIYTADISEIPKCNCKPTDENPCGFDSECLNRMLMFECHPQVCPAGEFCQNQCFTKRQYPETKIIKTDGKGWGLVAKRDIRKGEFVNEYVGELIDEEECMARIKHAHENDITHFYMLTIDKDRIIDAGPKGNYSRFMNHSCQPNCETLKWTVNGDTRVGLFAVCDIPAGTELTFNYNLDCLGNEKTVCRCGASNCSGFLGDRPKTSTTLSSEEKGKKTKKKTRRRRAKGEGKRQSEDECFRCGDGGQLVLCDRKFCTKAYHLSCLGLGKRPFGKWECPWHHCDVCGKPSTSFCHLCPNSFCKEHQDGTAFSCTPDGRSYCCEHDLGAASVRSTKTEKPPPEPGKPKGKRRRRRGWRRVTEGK
NS3 helicase inh: blocks Hepatitis C virus NS3 helicase unwinding. AID 1800. NS3 helicase DNA unwinding, Cy5 molecular beacon fluorescence. hit rate 0.56% among 290,000. inhibition, % at 10.9 µM;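 active = inhibition above the mean of all tested compounds plus 3 SD, set per campaign, cut at about 35% in these data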
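Control set: DMSO versus 110 µM thioflavine S; Material: NS3 helicase fragment of HCV; Measured by: Cy5 fluorescence at 0 and 60 min, beacon hairpin quenching; Read-out basis: percent inhibition from t60/t0 fluorescence ratio; Times: reaction time 60 min, 25 °C; Repeats: single replicate; Compound dosing: single dose, 10.9 µM nominal final, DMSO 0.8% final.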
Casp6 inh: blocks human caspase-6 cleavage activity; P55212; purified caspase-6, Z-VEID-R110 cleavage fluorescence; inhibition, % at 12.5 µM; hit rate 0.53% among 350,000;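 active = mean inhibition across replicates at least about 35%, with every replicate also reaching that limit, limit read from the data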
DNMT1 block: DNMT1 (human) enzyme inhibition | inhibition (reported as % activation of signal), % at 10 µM | DNMT1 molecular beacon, Hinp1I cleavage, fluorescence | hit rate 0.83% among 360,000 | P26358
A number is an active result; . = inactive; / = no result shown; + = active, no number; ! = not confirmed by another sample. Sampled rows, rich in hits. Any-hit rate of the full collection: about 1.5%. Cut-off read from the data, not from the text of the source, unless noted: active = inhibition above about 50%; inactive = the rest.

SMILES	NSD2 HMT inh	NS3 helicase inh	Casp6 inh	DNMT1 block
O=C(O)[C@@H]1[C@@H](CO)[C@@H]2Cn3c(ccc(/C=C/c4ccccc4)c3=O)[C@@H]2N1Cc1ccc2c(c1)OCO2	/	/	50.1	/
C[C@@H](NC(=O)C[C@@H]1CC[C@@H](NC(=O)CN2CCOCC2)[C@@H](CO)O1)c1ccccc1	/	/	63	/
Cc1noc(C)c1S(=O)(=O)N(C)C[C@@H]1Oc2ccc(NC(=O)Nc3ccc4c(c3)OCO4)cc2C(=O)N([C@@H](C)CO)C[C@@H]1C	/	/	.	/
CN(C)C(=O)c1cc2c(c(-c3cccc(-c4ccccc4)c3)n1)[C@H](CCO)N([S@@](=O)C(C)(C)C)C2	/	/	.	/
CCCNC(=O)[C@@H]1[C@@H](CO)[C@@H]2Cn3c(ccc(C4=CCCC4)c3=O)[C@H]1N2CCC(F)(F)F	/	/	.	/
COCCn1c(SCC(=O)Nc2ccccc2OC)nc2c([nH]c3ccccc32)c1=O	.	.	70	.
O=C(Nc1cc(Cl)cc(Cl)c1)c1coc(=O)c(Br)c1	.	.	70	.
CCC(=O)N1CCC2(CC1)CN(C(=O)c1cnccn1)[C@H](CO)c1c2c2ccc(OC)cc2n1C	/	/	.	/
COCCNCCOc1ccccc1-c1ccccc1	.	.	.	.
CCN(CCCn1c(=S)[nH]c2ncccc2c1=O)c1ccccc1	.	.	/	.
Cn1c(SCc2ccccc2)nnc1-c1ccncc1	.	.	.	.
C[C@@H]1CCCCO[C@@H](CN(C)CC2CCCCC2)[C@@H](C)CN([C@@H](C)CO)C(=O)c2cc(NS(=O)(=O)c3ccc(F)cc3)ccc2O1	/	/	.	/
CCOC(=O)c1c(C)oc2c1c(C=NCc1ccccn1)c(O)c1ccccc12	/	.	60.4	.
N#CC(C#N)=C1C=C2C=C(N3CCCCCC3)CCC2CC1 (stereo not drawn)	.	.	.	+
CCN(CC)c1ccc2cc(-c3nc4ccccc4[nH]3)c(=O)oc2c1	/	.	/	+
NC(=S)n1[nH]c(-c2ccc([N+](=O)[O-])cc2)c(N=Nc2ccc(Cl)cc2)c1=O	.	.	/	107
O=C(O)c1ccc(Cn2cc(/C=C\[N+](=O)[O-])c3ccccc32)o1	.	.	37.7	.
Cc1cc(C)[n+](-c2ccc(Oc3ccccc3)c(S(=O)(=O)[O-])c2)[nH]1	.	.	40.7	.
CC1(C)COC(/C=C/c2cccc([N+](=O)[O-])c2)=N1	.	.	46	.
CCCOc1ccc(N)cc1N	68	.	/	.
CC(C)c1ccc(/C=N/NC(=O)C2CCCC2)cc1	.	.	.	.
N[C@@H](Cc1cc(I)c(Oc2ccc(O)c(I)c2)c(I)c1)C(=O)O	/	.	.	77!
CC(=O)N1[C@@H](CO)[C@@H]2c3ccccc3N(C(=O)c3ccccc3)C[C@@H]21	/	/	.	/
Cc1ccc2nc(-c3ccc(N4C(=NC(=O)CCC(=O)O)SC5CS(=O)(=O)CC54)cc3)sc2c1 (stereo not drawn)	/	.	/	56
CO[C@@H]1CN(C)C(=O)c2ccc(NC(=O)C3CCCC3)cc2OC[C@H](C)N(C)C[C@H]1C	/	/	.	/
SMILES	NSD2 HMT inh	NS3 helicase inh	Casp6 inh	DNMT1 block
C[C@@H]1CN([C@H](C)CO)C(=O)c2cc(NC(=O)NC3CCCCC3)ccc2O[C@H]1CN(C)S(=O)(=O)c1cn(C)cn1	/	/	.	/
C[C@@H](NC(=O)C[C@H]1CC[C@H](NC(=O)CN2CCOCC2)[C@H](CO)O1)c1ccccc1	/	/	.	/
C[C@@H]1CN([C@H](C)CO)C(=O)Cc2cc(NS(=O)(=O)c3ccc(Cl)cc3)ccc2O[C@H]1CN(C)C	/	/	.	/
Cc1coc2c1C(=O)C(=O)c1c-2ccc2c(C)cccc12	/	/	/	95
CCc1nnc(NC(=O)CSc2sc3c(O)cc(=O)[nH]c3c2C#N)s1	/	.	64.5	82.9
Cc1noc(C)c1NC(=O)N(C)C[C@@H]1Oc2ccc(NC(=O)Nc3ccccc3)cc2CC(=O)N([C@H](C)CO)C[C@@H]1C	/	/	.	/
O=C(CSc1nnc(Nc2ccccc2)s1)Nc1ccc(S(=O)(=O)N2CCOCC2)cc1	.	.	/	.
CCOC(=O)C1=C(C)NC(=O)NC1c1ccco1 (stereo not drawn)	.	.	46	.
C[C@@H]1CN([C@H](C)CO)C(=O)Cc2cc(NC(=O)Nc3ccc(C(F)(F)F)cc3)ccc2O[C@H]1CN(C)C(=O)Nc1cccc2ccccc12	/	/	.	/
CC1CCc2c(c3ccccc3n2C(=O)CCl)C1 (stereo not drawn)	.	.	96	.
O=C(c1ccccc1)c1c2c(cc3sc4ccccc4[n+]13)-c1cccc3cccc-2c13	/	.	/	57.6
COc1cccc(C(NC(=O)C2CCN(CCCOc3ccccc3)CC2)c2ccccn2)c1 (stereo not drawn)	.	/	38	.
